Source: ChEMBL document CHEMBL1126759, “Potent HIV protease inhibitors: the development of tetrahydrofuranylglycines as novel P2-ligands and pyrazine amides as P3-ligands” (J Med Chem, 1993)

Columns and labels:
[1] = target: Human immunodeficiency virus type 1 protease (Human immunodeficiency virus 1) (UniProt Q72874); assay: Tested for inhibitory concentration against spread of HIV-1 in MT-4 human T-lymphoid cells infected with IIIb isolate; type: functional, cell-based
Procedure, shortened: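 MT-4 cells grown in RPMI-1640 with 10% inactivated FBS, 4 mM glutamine and penicillin/streptomycin at 37 °C under CO2. Cells were pretreated 24 h with serially diluted compound (DMSO stock), then infected at 250 000 cells/mL, MOI 0.01. Compound was refreshed every 2–3 days. CIC was read by anti-HIV-1 immunofluorescence (complete block of spread, 7–24 days) or p24 ELISA (>95% reduction).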

[2] = target: Human immunodeficiency virus type 1 protease (Human immunodeficiency virus 1, UniProt Q72874); assay: Tested for inhibitory concentration against HIV-1 protease
[3] = target: Human immunodeficiency virus type 2 pol protein (Human immunodeficiency virus 2, UniProt P88142); assay: Tested for inhibitory concentration against HIV-2 protease; type: functional
Procedure, shortened: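 HIV-2 protease (ROD) purified the same way as HIV-1 protease, which was bacterially expressed; value reported as IC50.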

Human immunodeficiency virus type 2 pol protein, sequence (P88142 whole entry): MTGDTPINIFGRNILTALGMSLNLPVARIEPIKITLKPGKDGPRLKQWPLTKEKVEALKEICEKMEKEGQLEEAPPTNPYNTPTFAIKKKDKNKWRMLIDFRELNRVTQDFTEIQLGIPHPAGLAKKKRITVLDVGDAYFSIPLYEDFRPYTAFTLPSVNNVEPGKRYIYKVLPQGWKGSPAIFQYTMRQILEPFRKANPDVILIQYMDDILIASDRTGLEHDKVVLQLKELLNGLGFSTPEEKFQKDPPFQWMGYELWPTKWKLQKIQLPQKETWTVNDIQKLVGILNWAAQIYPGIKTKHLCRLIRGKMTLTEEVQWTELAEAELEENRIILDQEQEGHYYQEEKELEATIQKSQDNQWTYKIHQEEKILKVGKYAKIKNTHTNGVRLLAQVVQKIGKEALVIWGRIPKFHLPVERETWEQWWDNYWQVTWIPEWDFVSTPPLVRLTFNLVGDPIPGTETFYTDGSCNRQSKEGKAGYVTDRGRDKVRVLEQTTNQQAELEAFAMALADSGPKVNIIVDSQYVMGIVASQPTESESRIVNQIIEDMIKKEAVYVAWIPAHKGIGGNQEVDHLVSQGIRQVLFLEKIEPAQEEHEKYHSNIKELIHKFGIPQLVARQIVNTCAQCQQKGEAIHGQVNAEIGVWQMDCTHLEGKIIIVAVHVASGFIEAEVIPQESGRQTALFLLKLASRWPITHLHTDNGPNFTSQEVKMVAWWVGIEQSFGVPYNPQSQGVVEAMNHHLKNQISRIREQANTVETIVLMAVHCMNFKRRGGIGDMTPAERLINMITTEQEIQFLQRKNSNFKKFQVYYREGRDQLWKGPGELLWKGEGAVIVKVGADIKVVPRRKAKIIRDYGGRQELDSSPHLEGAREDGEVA

| SMILES | IC95 [1] [nM] | IC50 [2] [nM] | IC50 [3] [nM] |
| --- | --- | --- | --- |
| CC(C)(C)NC(=O)[C@@H]1C[C@@H]2CCCC[C@@H]2CN1C[C@@H](O)[C@H](Cc1ccccc1)NC(=O)[C@@H](NC(=O)c1ccc2ccccc2n1)[C@@H]1CCOC1 | 100 | 5.4 | – |
| CN1CCN(c2ncc(C(=O)N[C@H](C(=O)N[C@@H](Cc3ccccc3)[C@H](O)CN3C[C@H]4CCCC[C@H]4C[C@H]3C(=O)NC(C)(C)C)[C@H]3CCOC3)nc2Cl)CC1 | 12 | 0.071 | 0.18 |
| CC(C)(C)NC(=O)[C@@H]1C[C@@H]2CCCC[C@@H]2CN1C[C@@H](O)[C@H](Cc1ccccc1)NC(=O)[C@@H](NC(=O)c1ccc2ccccc2n1)[C@@H]1CCS(=O)(=O)C1 | – | 39 | – |
| CC(C)(C)NC(=O)[C@@H]1C[C@@H]2CCCC[C@@H]2CN1C[C@@H](O)[C@H](Cc1ccccc1)NC(=O)[C@@H](NC(=O)c1ccc2ccccc2n1)[C@@H]1CCSC1 | > 200 | 3.3 | – |
| CC(C)(C)NC(=O)[C@@H]1C[C@@H]2CCCC[C@@H]2CN1C[C@@H](O)[C@H](Cc1ccccc1)NC(=O)[C@@H](NC(=O)c1ccc2ccccc2n1)[C@H]1CCSC1 | 50 | 0.6 | – |
| CN(C)c1nc(N)c(C(=O)N[C@H](C(=O)N[C@@H](Cc2ccccc2)[C@H](O)CN2C[C@H]3CCCC[C@H]3C[C@H]2C(=O)NC(C)(C)C)[C@H]2CCOC2)nc1Cl | 25 | 0.24 | – |
| CN(C)c1ncc(C(=O)N[C@H](C(=O)N[C@@H](Cc2ccccc2)[C@H](O)CN2C[C@H]3CCCC[C@H]3C[C@H]2C(=O)NC(C)(C)C)[C@H]2CCOC2)nc1Cl | 12 | 0.06 | – |
| CC(C)(C)NC(=O)[C@@H]1C[C@@H]2CCCC[C@@H]2CN1C[C@@H](O)[C@H](Cc1ccccc1)NC(=O)[C@@H](NC(=O)c1ccc2ccccc2n1)[C@H]1CCS(=O)(=O)C1 | – | 0.5 | – |
| COC(=O)c1nc(Cl)c(N[C@H](C(=O)N[C@@H](Cc2ccccc2)[C@H](O)CN2C[C@H]3CCCC[C@H]3C[C@H]2C(=O)NC(C)(C)C)[C@H]2CCOC2)nc1N | 3 | 0.16 | 24.9 |
| CC(C)(C)NC(=O)[C@@H]1C[C@@H]2CCCC[C@@H]2CN1C[C@@H](O)[C@H](Cc1ccccc1)NC(=O)[C@@H](NC(=O)c1ccc2ccccc2n1)C1CCOCC1 | – | 67.9 | – |
| CC(C)(C)NC(=O)[C@@H]1C[C@@H]2CCCC[C@@H]2CN1C[C@@H](O)[C@H](Cc1ccccc1)NC(=O)[C@@H](NC(=O)c1cnc2ccccc2n1)[C@H]1CCOC1 | 12 | 0.12 | – |
| CC(C)(C)NC(=O)[C@@H]1C[C@@H]2CCCC[C@@H]2CN1C[C@@H](O)[C@H](Cc1ccccc1)NC(=O)[C@@H](NC(=O)c1cnccn1)[C@H]1CCOC1 | – | 2.83 | – |
| CC(C)[C@H](NC(=O)c1cnc2ccccc2n1)C(=O)N[C@@H](Cc1ccccc1)[C@H](O)CN1C[C@H]2CCCC[C@H]2C[C@H]1C(=O)NC(C)(C)C | – | 0.39 | – |
| CC(C)(C)NC(=O)[C@@H]1C[C@@H]2CCCC[C@@H]2CN1C[C@@H](O)[C@H](Cc1ccccc1)NC(=O)[C@@H](NC(=O)c1cc(=O)c2ccccc2o1)[C@H]1CCOC1 | 25 | 0.11 | – |
| CC(C)[C@H](NC(=O)c1ccc2ccccc2n1)C(=O)N[C@@H](Cc1ccccc1)[C@H](O)CN1C[C@H]2CCCC[C@H]2C[C@H]1C(=O)NC(C)(C)C | 100 | 0.7 | 3.2 |
| CC(C)(C)NC(=O)[C@@H]1C[C@@H]2CCCC[C@@H]2CN1C[C@@H](O)[C@H](Cc1ccccc1)NC(=O)[C@@H](NC(=O)c1ccc2ccccc2n1)C1CCCC1 | – | 2.6 | – |
| CC(C)(C)NC(=O)[C@@H]1C[C@@H]2CCCC[C@@H]2CN1C[C@@H](O)[C@H](Cc1ccccc1)NC(=O)[C@H](CC(N)=O)NC(=O)c1ccc2ccccc2n1 | 22 | – | 0.5 |
| CC(C)[C@H](NC(=O)c1cc(=O)c2ccccc2o1)C(=O)N[C@@H](Cc1ccccc1)[C@H](O)CN1C[C@H]2CCCC[C@H]2C[C@H]1C(=O)NC(C)(C)C | 25 | 0.15 | – |
| CC(C)(C)NC(=O)[C@@H]1C[C@@H]2CCCC[C@@H]2CN1C[C@@H](O)[C@H](Cc1ccccc1)NC(=O)[C@@H](NC(=O)c1ccc2ccccc2n1)C1CCOC1 (stereo partly specified) | 8 | 0.054 | 0.24 |
